Test system: Jurkat cells
Assay: Apoptotic protection assay
Format: cell-based
Details: 20 µM inhibitor for 3 h before 10 ng/mL MegaFasL, CellTiter-Glo
Summary of the method: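 Jurkat A3 cells were grown near confluence (10% FBS, pen/strep/glutamine, 37 °C, 5% CO2), resuspended in fresh medium, and plated at 10,000 cells/well. They were then given test compound (20 µM, or a concentration series with 30 min pretreatment) or DMSO vehicle, for set times before or after 10 ng/mL MegaFasL. Viability was read by CellTiter-Glo 3 h after induction.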

## Z-D^ME^MVD^M-FMK [0^M]
  protection from extrinsic apoptosis (cellular viability): able to preserve cellular viability
